Assay results as given in ChEMBL document CHEMBL1141362, “Synthesis and solid-phase purification of anthranilic sulfonamides as CCK-2 ligands” (Bioorg Med Chem Lett, 2007).

Tests used:
[1] = Metabolic stability in human liver microsomes after 30 mins; type: ADME, Microsome; details: read-out: Stability
Outline: (§1)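 Compound incubated with human or rat liver microsomes to assess stability toward CYP450 oxidation. The read-out is percent of parent compound remaining after 30 min.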

[2] = Metabolic stability in rat liver microsomes after 30 mins; type: ADME, Microsome; details: read-out: Stability; outline: as §1
[3] = biological target: T1, Gastrin/cholecystokinin type B receptor (Homo sapiens, UniProt P32239); experiment: Displacement of [125I]CCK-8S from CCK2 receptor
T1 sequence (P32239 whole entry): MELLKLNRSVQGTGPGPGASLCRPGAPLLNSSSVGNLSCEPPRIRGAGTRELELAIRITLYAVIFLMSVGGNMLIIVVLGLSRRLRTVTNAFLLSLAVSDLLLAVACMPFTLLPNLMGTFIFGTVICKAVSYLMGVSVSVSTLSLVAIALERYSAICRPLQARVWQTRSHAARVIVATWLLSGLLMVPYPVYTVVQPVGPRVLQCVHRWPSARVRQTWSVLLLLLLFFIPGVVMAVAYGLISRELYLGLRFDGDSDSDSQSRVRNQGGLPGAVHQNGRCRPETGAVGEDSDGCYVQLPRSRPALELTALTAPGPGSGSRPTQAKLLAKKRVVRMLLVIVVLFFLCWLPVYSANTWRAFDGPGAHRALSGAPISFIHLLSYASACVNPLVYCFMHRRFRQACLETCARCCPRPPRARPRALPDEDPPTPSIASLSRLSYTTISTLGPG
Outline: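 Apparent antagonist equilibrium dissociation constant, reported as its negative logarithm, derived by the Cheng–Prusoff method from the concentration displacing 50% of 125I-CCK-8S (pIC50). Values are ±0.3 log units unless stated otherwise.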

[4] = biological target: T2, Cholecystokinin receptor type A (Homo sapiens, UniProt P32238); experiment: Binding affinity to CCK1 receptor
T2 sequence (P32238 whole entry): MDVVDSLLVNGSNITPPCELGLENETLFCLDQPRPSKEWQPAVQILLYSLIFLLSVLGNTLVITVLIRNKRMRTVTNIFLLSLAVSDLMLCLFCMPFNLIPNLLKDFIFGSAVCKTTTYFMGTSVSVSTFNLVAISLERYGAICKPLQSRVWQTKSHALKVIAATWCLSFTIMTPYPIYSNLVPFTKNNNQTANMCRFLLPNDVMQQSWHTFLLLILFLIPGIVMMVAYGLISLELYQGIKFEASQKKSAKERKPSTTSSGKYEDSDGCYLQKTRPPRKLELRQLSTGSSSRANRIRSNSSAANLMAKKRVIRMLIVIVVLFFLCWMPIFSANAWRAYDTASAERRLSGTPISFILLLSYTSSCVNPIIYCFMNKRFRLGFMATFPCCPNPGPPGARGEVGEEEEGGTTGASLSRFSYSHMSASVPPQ

SMILES | remaining at 0.5 h [1] [%] | remaining at 0.5 h [2] [%] | Ki [3] [µM] | Ki [4] [µM]
O=C(c1ccc(Br)cc1NS(=O)(=O)c1cccc2nsnc12)N1CCCCC1 | 0 | 29 |  | 
O=C(NCc1ccc(S(=O)(=O)Nc2cc(Br)ccc2C(=O)N2CCCCC2)s1)c1ccccc1 | 0 | 0 | 6.31 | 
COC(=O)c1sc(C(F)(F)F)c(-c2ccccc2)c1S(=O)(=O)Nc1cc(Br)ccc1C(=O)N1CCCCC1 | 0 | 0 | 7.94 | 
N#Cc1cccc(S(=O)(=O)Nc2cc(Br)ccc2C(=O)N2CCCCC2)c1 | 7 | 100 | 5.01 | 
Cc1nnc(-c2cccc(S(=O)(=O)Nc3cc(Br)ccc3C(=O)N3CCCCC3)c2)o1 | 0 | 66 | 7.94 | 
Cc1nc(-c2ccc(S(=O)(=O)Nc3cc(Br)ccc3C(=O)N3CCCCC3)s2)cs1 | 5 | 47 | 3.98 | 
O=C(c1cc(Cl)ccc1NS(=O)(=O)c1cccc2nsnc12)N1CCCCC1 |  |  |  | > 10
O=C(c1ccc(Br)cc1NS(=O)(=O)c1ccc2nsnc2c1)N1CCCCC1 | 13 | 23 | 5.01 | 
O=C(c1ccc(Br)cc1NS(=O)(=O)c1csc2ccccc12)N1CCCCC1 | 23 | 19 | 3.16 | 
COC(=O)c1cc(S(=O)(=O)Nc2cc(Br)ccc2C(=O)N2CCCCC2)oc1C | 10 | 100 | 5.01 | 
COC(=O)c1csc(S(=O)(=O)Nc2cc(Br)ccc2C(=O)N2CCCCC2)c1OC | 0 | 0 | 5.01 | 
O=C(c1ccc(Br)cc1NS(=O)(=O)c1ccc(-c2cc(C(F)(F)F)on2)s1)N1CCCCC1 | 89 | 87 | 5.01 | 
Cc1c(S(=O)(=O)Nc2cc(Br)ccc2C(=O)N2CCCCC2)cnn1-c1ccccc1 | 85 | 30 | 7.94 | 

Other lines, results leading:

remaining at 0.5 h [1] [%] | remaining at 0.5 h [2] [%] | Ki [3] [µM] | Ki [4] [µM] | SMILES
0 | 11 | 0.501 |  | COC(=O)c1c(C)oc(C)c1S(=O)(=O)Nc1cc(Br)ccc1C(=O)N1CCCCC1
77 | 78 | 0.501 |  | O=C(c1ccc(Br)cc1NS(=O)(=O)c1c(F)cccc1F)N1CCCCC1
44 | 49 | 0.631 |  | O=C(c1ccc(Br)cc1NS(=O)(=O)c1ccc(C(F)(F)F)cc1Cl)N1CCCCC1
63 | 39 | 3.16 |  | CSc1nccc(-c2ccc(S(=O)(=O)Nc3cc(Br)ccc3C(=O)N3CCCCC3)s2)n1
2 | 68 | 0.794 |  | O=C(c1ccc(Br)cc1NS(=O)(=O)c1sc(Cl)cc1Br)N1CCCCC1
3 | 25 | 2 |  | Cc1ccc(S(=O)(=O)Nc2cc(Br)ccc2C(=O)N2CCCCC2)cc1[N+](=O)[O-]
7 | 100 | 1.58 |  | O=C(c1ccc(Br)cc1NS(=O)(=O)c1c(Cl)nc2sccn12)N1CCCCC1
41 | 9 | 2.51 |  | O=C(c1ccc(Br)cc1NS(=O)(=O)c1ccc2c(c1)OCCCO2)N1CCCCC1
3 | 37 | 1.58 |  | COC(=O)c1sccc1S(=O)(=O)Nc1cc(Br)ccc1C(=O)N1CCCCC1
